This note sets out measurements from ChEMBL document CHEMBL1153549 (Antimicrob Agents Chemother, 2008).

SMILES strings stand for the structures. Converted amounts (≈) assume the structure as drawn. The source made the active and inactive calls. No cut-off for these calls is given here.

Series [1] relates to Streptococcus pneumoniae. Description: Ratio of antibacterial activity against Streptococcus pneumoniae ATCC 49619 in presence of 1 mg/ml pulmonar surfactant and 50 mg/liter Ca2+ to antibacterial against Streptococcus pneumoniae ATCC 49619. Type of series: functional. In a few lines: (§1)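 CLSI broth microdilution in cation-adjusted Mueller-Hinton broth combined with checkerboard of drug against pulmonary surfactant up to 1 mg/ml (25-fold dilution of Survanta); 50 mg/liter Ca2+ added for daptomycin only. Ratios of activity with vs without surfactant given as median and range of two separate experiments.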

Series [2] concerns Staphylococcus aureus. The experiment in a line: Antibacterial activity against methicillin-resistant Staphylococcus aureus ATCC 33591 by standard checkerboard method in presence of pulmonar surfactant and 50 mg/liter Ca2+. The class given is functional, organism-based. In outline: (§2)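 Checkerboard combination of antibiotic with pulmonary surfactant (Survanta) by CLSI broth microdilution in cation-adjusted Mueller-Hinton broth. The top surfactant level was 1 mg/ml, a 25-fold dilution of Survanta. For daptomycin, the broth carried 50 mg/liter Ca2+.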

Series [3] deals with Staphylococcus aureus. The experiment in a line: Ratio of antibacterial activity against methicillin-resistant Staphylococcus aureus ATCC 33591 in presence of 1 mg/ml pulmonar surfactant and 50 mg/liter Ca2+ to antibacterial against methicillin-resistant Staphylococcus aureus ATCC 33591. Type of series: functional. In a few lines:
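Broth microdilution in cation-adjusted Mueller-Hinton broth (plus 50 mg/liter Ca2+ for daptomycin), with versus without 1 mg/ml pulmonary surfactant (Survanta). Reported as the median and range of activity ratios from two separate experiments.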

The subject of series [4] is Streptococcus pneumoniae. The experiment in a line: Antibacterial activity against Streptococcus pneumoniae ATCC 49619 by standard checkerboard method in presence of pulmonar surfactant and 50 mg/liter Ca2+. The class given is functional, organism-based. In a few lines:
as §1

Series [5] deals with Streptococcus pneumoniae. The experiment in a line: Antibacterial activity against Streptococcus pneumoniae ATCC 49619 by standard checkerboard method in presence of 0.2 to 1 mg/ml pulmonar surfactant. The class given is functional, organism-based. In a few lines:
as §1

For series [6], the system named is Staphylococcus aureus. The experiment in a line: Antibacterial activity against methicillin-resistant Staphylococcus aureus ATCC 33591 by standard checkerboard method in presence of 0.2 to 1 mg/ml pulmonar surfactant. Type of series: functional, organism-based. In a few lines:
as §2

Series [7] can be described thus: Mean residence time in healthy human at 10 mg/kg, iv once daily for 3 days measured at 24 after start of infusion. Type of series: ADME, organism-based. Further details: dose 10 mg/kg, route intravenous. The conditions noted are these: in vivo. In a few lines: (§3)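 Plasma from healthy adults given 10 mg/kg IV over 60 min daily for 3 days, sampled before infusions 1 and 3 and 1, 2, 4, 6, 8, 12, 24 h after the third; validated LC-MS/MS (LLOQ 0.25 μg/ml). Noncompartmental analysis: Cmax, Tmax, Cmin observed; AUC0-24 linear trapezoidal; kel by log-linear regression; t1/2 = 0.693/kel; CL = dose/AUC0-24.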

A short description of series [8]: Plasma concentration in healthy human undergoing fiber-optic bronchoscopy at 10 mg/kg, iv once daily for 3 days measured at 12 hrs after start of infusion by validated liquid chromatography. Further details: dose 10 mg/kg, route intravenous. The class given is ADME, organism-based.
Series [9] in a line: Clearance at steady state in healthy human at 10 mg/kg, iv once daily for 3 days measured at 24 after start of infusion. Type of series: ADME, organism-based. Further details: dose 10 mg/kg, route intravenous. The conditions noted are these: in vivo, read-out: CLss (converted). In outline:
as §3

Series [10] in a line: Drug level in alveolar macrophage of healthy human undergoing fiber-optic bronchoscopy at 10 mg/kg, iv once daily for 3 days measured at 8 hrs after start of infusion by validated liquid chromatography. Type of series: ADME, organism-based. The settings on record: alveolar macrophages, read-out: Drug uptake. Also on record: dose 10 mg/kg, route intravenous.
Series [11] in a line: Drug level in alveolar macrophage of healthy human undergoing fiber-optic bronchoscopy at 10 mg/kg, iv once daily for 3 days measured at 12 after start of infusion by validated liquid chromatography. The class given is ADME, organism-based. Also on record: dose 10 mg/kg, route intravenous. The settings on record: alveolar macrophages, read-out: Drug uptake.
For series [12], the system named is Streptococcus pneumoniae. Description: Antibacterial activity against Streptococcus pneumoniae.
Series [13] has as its system Staphylococcus aureus. The experiment in a line: Antibacterial activity against methicillin-susceptible Staphylococcus aureus. Type of series: functional. In a few lines:
(§4)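 MICs by CLSI reference broth microdilution in cation-adjusted Mueller-Hinton broth. For daptomycin testing, the medium was supplemented with 50 mg/liter Ca2+.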

Series [14] is described as follows: Drug level in epithelial lining fluid of healthy human undergoing fiber-optic bronchoscopy at 10 mg/kg, iv once daily for 3 days measured at 24 hrs after start of infusion by validated liquid chromatography. The class given is ADME, organism-based. Also on record: dose 10 mg/kg, route intravenous. The conditions noted are these: read-out: Drug uptake.
Series [15] in a line: Plasma concentration in healthy human undergoing fiber-optic bronchoscopy at 10 mg/kg, iv once daily for 3 days measured at 24 hrs after start of infusion by validated liquid chromatography. Also on record: dose 10 mg/kg, route intravenous. The class given is ADME, organism-based.
Series [16] concerns Mus musculus. The experiment in a line: fAUC (0 to 24) in mouse pneumonia model at 40 mg/kg. Further details: dose 40 mg/kg. The class given is ADME, organism-based. The conditions noted are these: in vivo.
The nature of series [17]: Cmax in healthy human at 10 mg/kg, iv once daily for 3 days measured at 24 after start of infusion. Type of series: ADME, organism-based. Further details: dose 10 mg/kg, route intravenous. The settings on record: in vivo. In a few lines:
as §3

The nature of series [18]: Ratio of drug level in alveolar macrophage to plasma of healthy human undergoing fiber-optic bronchoscopy at 10 mg/kg, iv once daily for 3 days measured at 12 hrs after start of infusion. The settings on record: alveolar macrophages / plasma.
Series [19] can be described thus: Drug level in epithelial lining fluid of healthy human undergoing fiber-optic bronchoscopy at 10 mg/kg, iv once daily for 3 days measured at 8 hrs after start of infusion by validated liquid chromatography. Type of series: ADME, organism-based. Further details: dose 10 mg/kg, route intravenous. The conditions noted are these: read-out: Drug uptake.
Series [20] has as its system Homo sapiens. Description: Toxicity in healthy human at 10 mg/kg, iv once daily for 3 days by clinical laboratory test. The class given is organism-based. Further details: dose 10 mg/kg, route intravenous. The settings on record: in vivo, 72 h. In a few lines: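 Safety monitored by physical examinations, electrocardiographs and clinical laboratory tests (hematology, serum chemistry, urinalysis) at screening and specified times during 3 days of 10 mg/kg 1-h IV infusions.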

Series [21] can be described thus: Terminal half life in healthy human at 10 mg/kg, iv once daily for 3 days measured at 24 after start of infusion. The class given is ADME, organism-based. Also on record: dose 10 mg/kg, route intravenous. The settings on record: in vivo, read-out: beta t1/2 (converted). In a few lines: as §3
The subject of series [22] is Staphylococcus aureus. Description: Antibacterial activity against methicillin-resistant Staphylococcus aureus ATCC 33591 by CLSI broth microdilution method. Type of series: functional. In a few lines:
as §4
(In broth dilution the organism is exposed to a series of concentrations in liquid medium.)

Series [23] deals with Homo sapiens. Description: Toxicity in healthy human assessed as pulmonar inflammation at 10 mg/kg, iv once daily for 3 days. Type of series: organism-based. Further details: dose 10 mg/kg, route intravenous. The settings on record: in vivo, 72 h.
A short description of series [24]: AUC (0 to 24) in epithelial lining fluid of healthy human at 10 mg/kg, iv once daily for 3 days. Type of series: ADME, organism-based. Also on record: time < 24 hr, dose 10 mg/kg, route intravenous. The settings on record: in vivo, 24 h.
In series [25] the test system is Streptococcus pneumoniae. The experiment in a line: Antibacterial activity against […] Streptococcus pneumoniae. Type of series: functional. In a few lines:
as §4

Series [26] concerns Homo sapiens. The experiment in a line: Toxicity in healthy human at 10 mg/kg/day infused over 1 hr. Type of series: organism-based. The conditions noted are these: in vivo.
Series [27] can be described thus: Ratio of drug level in alveolar macrophage to plasma of healthy human undergoing fiber-optic bronchoscopy at 10 mg/kg, iv once daily for 3 days measured at 24 hrs after start of infusion. The settings on record: alveolar macrophages / plasma.
Series [28] deals with Staphylococcus aureus. The experiment in a line: Antibacterial activity against methicillin-resistant Staphylococcus aureus. Type of series: functional.
Series [29] in a line: Drug level in alveolar macrophage of healthy human undergoing fiber-optic bronchoscopy at 10 mg/kg, iv once daily for 3 days measured at 24 after start of infusion by validated liquid chromatography. Type of series: ADME, organism-based. Further details: dose 10 mg/kg, route intravenous. The conditions noted are these: alveolar macrophages, read-out: Drug uptake.
A short description of series [30]: Tmax in healthy human at 10 mg/kg, iv once daily for 3 days measured at 24 after start of infusion. Type of series: ADME, organism-based. Also on record: dose 10 mg/kg, route intravenous. The conditions noted are these: in vivo. In a few lines:
as §3

In series [31] the test system is Homo sapiens. The experiment in a line: Toxicity in healthy human assessed as pulmonar infection at 10 mg/kg, iv once daily for 3 days. The class given is organism-based. Further details: dose 10 mg/kg, route intravenous. The settings on record: in vivo, 72 h.
A short description of series [32]: Cmin in healthy human at 10 mg/kg, iv once daily for 3 days measured at 24 after start of infusion. The conditions noted are these: in vivo, read-out: Cmin. Type of series: ADME, organism-based. Also on record: dose 10 mg/kg, route intravenous. In outline:
as §3

The test system of series [33] is Homo sapiens. Description: Plasma protein binding in healthy human undergoing fiber-optic bronchoscopy at 10 mg/kg, iv once daily for 3 days. The conditions noted are these: read-out: PPB (converted).

Usually MRT stands for a mean duration of stay, worked out from the concentration-time curve. Usually MIC90 stands for the lowest concentration that inhibits either 90% of growth or 90% of the strains tested, depending on the study. Higher therefore signals lower susceptibility. The term Cmax denotes the peak of the concentration-time curve. As a reminder, the Kp is tissue or fluid exposure divided by exposure in the circulation. As usually defined, the Tmax is the time from dosing to the highest level.

Consider `CCCCCCCCCC(=O)N[C@@H](Cc1c[nH]c2ccccc12)C(=O)N[C@H](CC(N)=O)C(=O)N[C@@H](CC(=O)O)C(=O)N[C@@H]1C(=O)NCC(=O)N[C@@H](CCCN)C(=O)N[C@@H](CC(=O)O)C(=O)N[C@H](C)C(=O)N[C@@H](CC(=O)O)C(=O)NCC(=O)N[C@H](CO)C(=O)N[C@@H]([C@H](C)CC(=O)O)C(=O)N[C@@H](CC(=O)c2ccccc2N)C(=O)O[C@@H]1C`, for which the Ratio is 128 in series [1] and 32 in [3]. For the same molecule, the result in series [2] and in series [4] was inactive.
As to `CN[C@H](CC(C)C)C(=O)N[C@H]1C(=O)N[C@@H](CC(N)=O)C(=O)N[C@H]2C(=O)N[C@H]3C(=O)N[C@H](C(=O)N[C@H](C(=O)O)c4cc(O)cc(O)c4-c4cc3ccc4O)[C@H](O)c3ccc(c(Cl)c3)Oc3cc2cc(c3O[C@@H]2O[C@H](CO)[C@@H](O)[C@H](O)[C@H]2O[C@H]2C[C@](C)(N)[C@H](O)[C@H](C)O2)Oc2ccc(cc2Cl)[C@H]1O`, the outcome in [5] and in [6] was Active.
On to `CO/N=C(\C(=O)N[C@@H]1C(=O)N2C(C(=O)O)=C(CSc3nc(=O)c(O)nn3C)CS[C@H]12)c1csc(N)n1`, for which the result in series [5] and in series [6] was Active.
`CCCCCCCCCCNCCN[C@@]1(C)C[C@H](O[C@H]2[C@H](Oc3c4cc5cc3Oc3ccc(cc3Cl)[C@@H](O)[C@@H](NC(=O)[C@@H](CC(C)C)NC)C(=O)N[C@@H](CC(N)=O)C(=O)N[C@H]5C(=O)N[C@H]3C(=O)N[C@H](C(=O)N[C@H](C(=O)O)c5cc(O)c(CNCP(=O)(O)O)c(O)c5-c5cc3ccc5O)[C@H](O)c3ccc(c(Cl)c3)O4)O[C@H](CO)[C@@H](O)[C@@H]2O)O[C@@H](C)[C@H]1O` [TELAVANCIN] returned an MRT in series [7] of 9.42 h. Also, in series [8], the concentration at 12 h came out at 22900 ng/mL. The clearance in series [9] was 0.217 mL/min/kg. Moreover, the concentration at 8 h was found to be 19000 ng/mL in series [10] and 3700 ng/mL in series [19]. Moreover, the concentration at 72 h in [11] amounted to 45000 ng/mL; in [29], 42000 ng/mL; in [32], 8110 ng/mL. The MIC90 in [12] is 0.03 µg/mL (≈ 0.0171 µM); in [13], 0.5 µg/mL (≈ 0.285 µM); in series [25], 0.03 µg/mL (≈ 0.0171 µM); in [28], 0.5 µg/mL (≈ 0.285 µM). Besides, the results for the concentration at 24 h in series [14] and in series [15] were 900 ng/mL and 7280 ng/mL, respectively. The molecule further registered a fAUC in series [16] of 52.3 µg/h/mL. The concentration in [17] peaked (Cmax) at 116000 ng/mL. The Kp at 12 h in [18] was determined as 1.93. Besides, the Activity entry in [20] was “Non-toxic”; in series [22] it was 0.5 µg/mL; in series [23], “Non-toxic”; in series [26] it was “Non-toxic”; in [31] it was “Non-toxic”. Moreover, the half-life in series [21] is 7.41 h. Moreover, the outcome in series [5] and in [6] was Active. The AUC in [24] is 45 µg/h/mL. Besides, the Kp at 24 h in series [27] worked out at 6.67. Moreover, the time of peak concentration (Tmax) in [30] was 1 h. The fraction unbound at 72 h in series [33] is 0.1.
